Reference: ChEMBL document CHEMBL2311425, “Histone deacetylase (HDAC) inhibitors with a novel connecting unit linker region reveal a selectivity profile for HDAC4 and HDAC5 with improved activity against chemoresistant cancer cells” (J Med Chem, 2013)

How the values were obtained:
[1] = tested on: KYSE-510; test: Potentiation of 8 uM cisplatin-induced toxicity in 0.5 uM cisplatin resistant human KYSE-510 cells at 0.5 uM pretreated for 48 hrs followed by 0.5 uM cisplatin treatment by MTT assay; assay type: functional
[2] = tested on: MDA-MB-231; test: Potentiation of 10 uM cisplatin-induced toxicity in 1 uM cisplatin resistant human MDA-MB-231 cells at 0.5 uM pretreated for 48 hrs followed by 1 uM cisplatin treatment by MTT assay; assay type: functional
[3] = tested on: KYSE-510; test: Potentiation of 3.16 uM cisplatin-induced toxicity in 0.5 uM cisplatin resistant human KYSE-510 cells at 1 uM pretreated for 48 hrs followed by 0.5 uM cisplatin treatment by MTT assay; assay type: functional
[4] = tested on: MDA-MB-231; test: Potentiation of 5 uM cisplatin-induced toxicity in 1 uM cisplatin resistant human MDA-MB-231 cells at 0.25 uM pretreated for 48 hrs followed by 1 uM cisplatin treatment by MTT assay; assay type: functional
[5] = tested on: KYSE-510; test: Potentiation of 0.75 uM cisplatin-induced toxicity in 0.5 uM cisplatin resistant human KYSE-510 cells at 0.5 uM pretreated for 48 hrs followed by 0.5 uM cisplatin treatment by MTT assay; assay type: functional
In short: (§1)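 Cisplatin-resistant Kyse510 CisR (derived by weekly cycles of cisplatin over 24−30 weeks), grown in RPMI 1640 with 10% FCS at 37 °C, 5% CO₂. Test agent added 48 h before cisplatin, then 72 h further incubation. Viability by MTT (read at 544/690 nm) relative to untreated control wells. Combination index by Chou−Talalay method. Mean of three experiments.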

[6] = tested on: MDA-MB-231; test: Potentiation of […] cisplatin-induced toxicity in 1 uM cisplatin resistant human MDA-MB-231 cells at 0.5 uM pretreated for 48 hrs followed by 1 uM cisplatin treatment by MTT assay; assay type: functional
[7] = tested on: KYSE-510; test: Cytotoxicity against cisplatin resistant human KYSE-510 cells after 72 hrs by MTT assay; assay type: functional, cell-based; conditions: KYSE-510, 72 h
[8] = tested on: CAL-27; test: Potentiation of 1 uM cisplatin-induced toxicity in 1 uM cisplatin resistant human CAL27 cells at 1.5 uM pretreated for 48 hrs followed by 1 uM cisplatin treatment by MTT assay; assay type: functional
[9] = target: T1, Histone deacetylase 11 (Homo sapiens, UniProt Q96DB2); test: Inhibition of human HDAC11 by fluorescence assay
T1 sequence (Q96DB2 whole entry): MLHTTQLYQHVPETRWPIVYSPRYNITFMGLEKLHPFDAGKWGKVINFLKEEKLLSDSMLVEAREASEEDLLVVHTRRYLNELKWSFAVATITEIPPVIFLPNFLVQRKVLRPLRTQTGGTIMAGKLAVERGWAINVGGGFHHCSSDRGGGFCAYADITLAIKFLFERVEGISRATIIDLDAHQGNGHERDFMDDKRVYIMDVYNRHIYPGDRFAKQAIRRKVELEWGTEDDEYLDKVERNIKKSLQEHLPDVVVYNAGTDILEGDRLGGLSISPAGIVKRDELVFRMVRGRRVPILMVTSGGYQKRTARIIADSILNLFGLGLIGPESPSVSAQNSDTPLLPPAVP

[10] = tested on: MDA-MB-231; test: Potentiation of […] cisplatin-induced toxicity in 1 uM cisplatin resistant human MDA-MB-231 cells at 1.5 uM pretreated for 48 hrs followed by 1 uM cisplatin treatment by MTT assay; assay type: functional
[11] = tested on: CAL-27; test: Potentiation of 1 uM cisplatin-induced toxicity in 1 uM cisplatin resistant human CAL27 cells at 1 uM pretreated for 48 hrs followed by 1 uM cisplatin treatment by MTT assay; assay type: functional
[12] = tested on: CAL-27; test: Cytotoxicity against cisplatin sensitive human CAL27 cells after 72 hrs by MTT assay; assay type: functional, cell-based; conditions: CAL-27, 72 h
[13] = tested on: KYSE-510; test: Potentiation of 3.16 uM cisplatin-induced toxicity in 0.5 uM cisplatin resistant human KYSE-510 cells at 0.25 uM pretreated for 48 hrs followed by 0.5 uM cisplatin treatment by MTT assay; assay type: functional
[14] = tested on: A2780; test: Potentiation of 8 uM cisplatin-induced toxicity in 5 uM cisplatin resistant human A2780 cells at 1 uM pretreated for 48 hrs followed by 5 uM cisplatin treatment by MTT assay; assay type: functional
[15] = tested on: A2780; test: Potentiation of 1 uM cisplatin-induced toxicity in 5 uM cisplatin resistant human A2780 cells at 0.5 uM pretreated for 48 hrs followed by 5 uM cisplatin treatment by MTT assay; assay type: functional
[16] = target: Histone deacetylase; test: Inhibition of HDAC in cisplatin sensitive human CAL27 cells after 18 hrs by fluorescence assay; assay type: cell-based; conditions: cal-27
[17] = tested on: KYSE-510; test: Potentiation of 0.5 uM cisplatin-induced toxicity in 0.5 uM cisplatin resistant human KYSE-510 cells at 0.5 uM pretreated for 48 hrs followed by 0.5 uM cisplatin treatment by MTT assay; assay type: functional
[18] = tested on: KYSE-510; test: Potentiation of 1 uM cisplatin-induced toxicity in 0.5 uM cisplatin resistant human KYSE-510 cells at 0.5 uM pretreated for 48 hrs followed by 0.5 uM cisplatin treatment by MTT assay; assay type: functional
[19] = tested on: CAL-27; test: Potentiation of 10 uM cisplatin-induced toxicity in 1 uM cisplatin resistant human CAL27 cells at 1 uM pretreated for 48 hrs followed by 1 uM cisplatin treatment by MTT assay; assay type: functional
[20] = tested on: CAL-27; test: Potentiation of 2.5 uM cisplatin-induced toxicity in 1 uM cisplatin resistant human CAL27 cells at 1.5 uM pretreated for 48 hrs followed by 1 uM cisplatin treatment by MTT assay; assay type: functional
[21] = tested on: KYSE-510; test: Potentiation of cisplatin-induced toxicity in cisplatin resistant human KYSE-510 cells at 1 uM pretreated for 48 hrs followed by cisplatin treatment by MTT assay; assay type: functional
In short: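 Resistant sublines pretreated 48 h with 1 μM HDAC inhibitor, then cisplatin over a concentration range for 72 h; MTT viability read at 544/690 nm. Cisplatin IC50 from four-parameter logistic fit of pooled data (≥3 experiments, triplicate); shift factor = IC50 of cisplatin alone divided by IC50 of the combination.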

[22] = tested on: KYSE-510; test: Potentiation of 0.75 uM cisplatin-induced toxicity in 0.5 uM cisplatin resistant human KYSE-510 cells at 1 uM pretreated for 48 hrs followed by 0.5 uM cisplatin treatment by MTT assay; assay type: functional; in short: as §1
[23] = tested on: A2780; test: Potentiation of 20 uM cisplatin-induced toxicity in 5 uM cisplatin resistant human A2780 cells at 0.5 uM pretreated for 48 hrs followed by 5 uM cisplatin treatment by MTT assay; assay type: functional
[24] = tested on: MDA-MB-231; test: Cytotoxicity against cisplatin resistant human MDA-MB-231 cells after 72 hrs by MTT assay; assay type: functional, cell-based; conditions: MDA-MB-231, 72 h
[25] = tested on: MDA-MB-231; test: Potentiation of 5 uM cisplatin-induced toxicity in 1 uM cisplatin resistant human MDA-MB-231 cells at 1 uM pretreated for 48 hrs followed by 1 uM cisplatin treatment by MTT assay; assay type: functional

With Cc1cc(C)cc(C(=O)NOCCCCCC(=O)NO)c1 as the molecule, how does the Activity [1] read?
Its Activity is “Dose-dependent effect”.

And the “fractional inhibitory concentration index (FICI)” value [1]?
The value was 0.16.

And the Activity [2]?
The Activity was “Dose-dependent effect”.

And the Activity [3]?
The Activity was “Dose-dependent effect”.

And the “fractional inhibitory concentration index (FICI)” value [3]?
The value was 0.09.

What about the Activity [4] of the same molecule?
The Activity was “Dose-dependent effect”.

What about the “fractional inhibitory concentration index (FICI)” value [4] of the same molecule?
The value was under 0.2.

What about the Activity [5] of the same molecule?
Its Activity is “Dose-dependent effect”.

What about the “fractional inhibitory concentration index (FICI)” value [5] of the same molecule?
The value was 0.07.

What about the Activity [6] of the same molecule?
Its Activity is “Dose-dependent effect”.

And the “fractional inhibitory concentration index (FICI)” value [6]?
The value was 0.81.

What about the IC50 [7] of the same molecule?
Its IC50 is 2480 nM.

What about the Activity [8] of the same molecule?
The Activity was “Dose-dependent effect”.

What about the “fractional inhibitory concentration index (FICI)” value [8] of the same molecule?
The value was 0.48.

What about the IC50 [9] of the same molecule?
The IC50 was 852 nM.

What about the Activity [10] of the same molecule?
The Activity was “Dose-dependent effect”.

What about the “fractional inhibitory concentration index (FICI)” value [10] of the same molecule?
Its value is 0.8.

And the Activity [11]?
Its Activity is “Dose-dependent effect”.

And the IC50 [12]?
The IC50 was 1030 nM.

What about the Activity [13] of the same molecule?
The Activity was “Dose-dependent effect”.

And the “fractional inhibitory concentration index (FICI)” value [13]?
Its value is 0.18.

What about the Activity [14] of the same molecule?
The Activity was “Dose-dependent effect”.

And the “fractional inhibitory concentration index (FICI)” value [14]?
Its value is 0.59.

And the Activity [15]?
The Activity was “Dose-dependent effect”.

And the “fractional inhibitory concentration index (FICI)” value [15]?
The value was 0.85.

And the IC50 [16]?
Its IC50 is 360 nM.

What about the Activity [17] of the same molecule?
The Activity was “Dose-dependent effect”.

And the “fractional inhibitory concentration index (FICI)” value [17]?
The value was 0.13.

What about the Activity [18] of the same molecule?
The Activity was “Dose-dependent effect”.

And the “fractional inhibitory concentration index (FICI)” value [18]?
Its value is 0.08.

And the Activity [19]?
The Activity was “Dose-dependent effect”.

And the “fractional inhibitory concentration index (FICI)” value [19]?
Its value is 0.24.

What about the Activity [20] of the same molecule?
Its Activity is “Dose-dependent effect”.

And the “fractional inhibitory concentration index (FICI)” value [20]?
The value was 0.34.

What about the Activity [21] of the same molecule?
The Activity was “Dose-dependent effect”.

What about the fold change (FC) [21] of the same molecule?
Its fold change (FC) is 18.8.

What about the Activity [22] of the same molecule?
Its Activity is “Dose-dependent effect”.

What about the “fractional inhibitory concentration index (FICI)” value [22] of the same molecule?
The value was 0.05.

What about the Activity [23] of the same molecule?
The Activity was “Dose-dependent effect”.

What about the “fractional inhibitory concentration index (FICI)” value [23] of the same molecule?
Its value is 0.58.

What about the IC50 [24] of the same molecule?
Its IC50 is 1680 nM.

What about the Activity [25] of the same molecule?
The Activity was “Dose-dependent effect”.
